From ChEMBL document CHEMBL3232844, “Synthesis and structure activity relationships of schweinfurthin indoles” (2014) come the findings set out here.

Molecules are shown by their SMILES.

The subject of this assay is SF-295. The assay can be described thus: Cytotoxicity against human SF295 cells. Conditions: read-out: GI50. The format is functional. In short, it runs like this:
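Tested in a 60-cell-line human tumor panel screen; the read-out is growth inhibition, reported as GI50 for each cell line.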

For `COc1cc(/C=C/c2cc(O)c(CC=C(C)C)c(O)c2)cc2c1O[C@]1(C)CC[C@@H](O)C(C)(C)[C@H]1C2` [SCHWEINFURTHIN F], the 50% growth inhibitory concentration (GI50) was below 0.036 µM.

Take `CC(C)=CCc1c(O)cc(/C=C/c2cc(O)c3c(c2)C[C@@H]2C(C)(C)[C@H](O)CC[C@@]2(C)O3)cc1O` [SCHWEINFURTHIN G]: the GI50 came out at 0.01 µM.

As usually defined, the GI50 is the concentration giving 50% growth inhibition.
